Experimental data reported in ChEMBL document CHEMBL4706714 (Bioorg Med Chem, 2021).
Blank lines part the entries; values can stand above or below the compound they belong to. Calls of active or inactive are those of the source. The calls are words filed in the database; no cut-off is given here.

How the values were obtained:
[1] = Cytotoxicity against Chinese Hamster MTXRII-OuaR2-4 R2 cells assessed as reduction in cell proliferation after 96 hrs by CellTiter-blue assay; format: cell-based; settings: Cricetulus griseus, R2, 96 h
KB [2] = experiment: Antiproliferative activity against human KB cells assessed as reduction in cell viability after 96 hrs by CellTiter-blue assay; format: functional, cell-based
KB [3] = experiment: Antiproliferative activity against human KB cells assessed as reduction in cell viability after 96 hrs in presence of folic acid by CellTiter-blue assay; format: functional, cell-based
Outline: (§1)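 Cells grown in folate-free RPMI with 10% dialyzed FBS, 2 nM leucovorin, 2 mM L-glutamine; 2500–5000 cells/well, inhibitors 0–1000 nM, with 200 nM folic acid added in parallel wells to block FR uptake.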

IGROV-1 [4] = experiment: Antiproliferative activity against human IGROV1 cells assessed as reduction in cell viability after 96 hrs by CellTiter-blue assay; format: functional, cell-based; settings: IGROV-1, 96 h
IGROV-1 [5] = experiment: Antiproliferative activity against human IGROV1 cells assessed as reduction in cell viability after 96 hrs in presence of folic acid by CellTiter-blue assay; format: functional, cell-based; settings: IGROV-1, 96 h; outline: as §1
[6] = target: Folate receptor alpha (Homo sapiens) (UniProt P15328); experiment: Displacement of [3H]-folic acid from human FRalpha expressed in Chinese Hamster MTXRII-OuaR2-4 R2 cells after 15 mins by liquid scintillation counting method; format: cell-based
Folate receptor alpha (Homo sapiens), sequence (P15328 25-234 limits assumed): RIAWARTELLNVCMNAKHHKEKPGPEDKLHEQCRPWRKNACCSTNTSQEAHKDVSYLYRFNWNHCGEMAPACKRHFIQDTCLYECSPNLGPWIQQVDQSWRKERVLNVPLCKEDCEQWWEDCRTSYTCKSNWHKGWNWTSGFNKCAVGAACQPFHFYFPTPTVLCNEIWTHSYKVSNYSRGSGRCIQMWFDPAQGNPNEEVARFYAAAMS
Outline: (§2)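 RT16 (FRα) or D4 (FRβ) CHO transfectants, 1 × 10^6 cells, adhered 24 h; washed at 4 °C with DPBS, pH 3.5 acetate buffer to strip bound folate, then HBS pH 7.4. Incubated 15 min at 0 °C with 50 nM [3H]folic acid plus competitor 0–1 μM; bound label per mg protein (Folin-phenol).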

[7] = target: Folate receptor beta (Homo sapiens) (UniProt P14207); experiment: Displacement of [3H]-folic acid from human FRbeta expressed in Chinese Hamster MTXRII-OuaR2-4 R2 cells after 15 mins by liquid scintillation counting method; format: cell-based; outline: as §2
Folate receptor beta (Homo sapiens), sequence (P14207 17-230 limits assumed): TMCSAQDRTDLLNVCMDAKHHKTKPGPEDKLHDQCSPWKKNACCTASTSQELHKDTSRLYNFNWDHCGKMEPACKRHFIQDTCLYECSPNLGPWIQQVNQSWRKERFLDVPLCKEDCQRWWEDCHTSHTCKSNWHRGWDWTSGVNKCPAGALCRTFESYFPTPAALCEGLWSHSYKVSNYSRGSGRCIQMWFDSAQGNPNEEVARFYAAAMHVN

[8] = Inhibition of human full length N-terminal His-tagged GARFTase expressed in Chinese Hamster MTXRII-OuaR2-4 R2 cells assessed as reduction in THF formation using 10-CHOTHF as substrate by spectrophotometric method
[9] = target: T1, Bifunctional purine biosynthesis protein ATIC (Homo sapiens, UniProt P31939); experiment: Inhibition of human full length N-terminal His-tagged ATIC expressed in Chinese Hamster MTXRII-OuaR2-4 R2 cells assessed as reduction in THF formation using 10-CHOTHF as substrate by spectrophotometric method
Target sequence in this assay (P31939 whole entry): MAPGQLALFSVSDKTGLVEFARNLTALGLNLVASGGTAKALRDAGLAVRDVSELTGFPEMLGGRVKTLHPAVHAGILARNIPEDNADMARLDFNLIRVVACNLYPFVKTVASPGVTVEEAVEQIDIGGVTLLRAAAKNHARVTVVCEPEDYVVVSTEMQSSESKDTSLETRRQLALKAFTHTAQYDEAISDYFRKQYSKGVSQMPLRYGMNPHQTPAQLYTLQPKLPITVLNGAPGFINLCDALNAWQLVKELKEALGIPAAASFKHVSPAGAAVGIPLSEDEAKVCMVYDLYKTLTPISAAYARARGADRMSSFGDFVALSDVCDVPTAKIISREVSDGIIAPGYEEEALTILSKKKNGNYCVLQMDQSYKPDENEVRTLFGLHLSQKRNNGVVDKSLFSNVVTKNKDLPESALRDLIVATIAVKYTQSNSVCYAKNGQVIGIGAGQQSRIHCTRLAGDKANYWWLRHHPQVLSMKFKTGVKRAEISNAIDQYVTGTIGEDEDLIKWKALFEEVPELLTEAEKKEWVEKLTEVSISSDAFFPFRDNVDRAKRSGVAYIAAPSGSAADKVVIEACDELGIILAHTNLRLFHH

KB [10] = experiment: Antiproliferative activity against human KB cells assessed as reduction in cell viability after 96 hrs in presence of thymidine by CellTiter-blue assay; format: functional, cell-based
Outline: (§3)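 KB cells, 4000 cells/well, in folate-free RPMI 1640 with 10% dialyzed FBS and 2 nM leucovorin. A range of drug concentrations was co-incubated with adenosine (60 μM) or thymidine (10 μM) for 96 h at 37 °C. Proliferation was read by CellTiter-blue fluorescence. Data are representative of at least triplicate experiments.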

KB [11] = experiment: Antiproliferative activity against human KB cells assessed as reduction in cell viability after 96 hrs in presence of adenosine by CellTiter-blue assay; format: functional, cell-based; outline: as §3
IGROV-1 [12] = experiment: Inhibition of GARFTase in human IGROV1 assessed as increase in GAR level at 1 uM after 48 hrs by LC-MS/MS analysis
Outline: (§4)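 NCI-IGROV1 ovarian cells in folate-free RPMI, 10% FBS, 2 mM L-glutamine, five replicate dishes, adhered 24 h; medium replaced and 1 μM inhibitor or DMSO vehicle added for 48 h. Extracted metabolites measured by reverse-phase LC-MS, negative ion mode, identified by exact mass and retention time against standards; normalized to cell protein; expressed relative to vehicle control.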

IGROV-1 [13] = experiment: Inhibition of GARFTase in human IGROV1 assessed as decrease in fGAR level at 1 uM after 48 hrs by LC-MS/MS analysis relative to control; outline: as §4
[14] = target: T1, Bifunctional purine biosynthesis protein ATIC; experiment: Inhibition of AICARFTase in human IGROV1 assessed as decrease in ZMP level at 1 uM after 48 hrs by LC-MS/MS analysis relative to control; settings: IGROV-1; outline: as §4
Target sequence in this assay (P31939 whole entry, looked up): as the sequence (P31939 whole entry) above

[15] = Inhibition of de nova purine biosynthesis in human IGROV1 assessed as decrease in IMP level at 1 uM after 48 hrs by LC-MS/MS analysis relative to control; format: functional; settings: IGROV-1; outline: as §4
[16] = Inhibition of de nova purine biosynthesis in human IGROV1 assessed as decrease in ATP level at 1 uM after 48 hrs by LC-MS/MS analysis relative to control; format: functional; settings: IGROV-1; outline: as §4
[17] = Inhibition of de nova purine biosynthesis in human IGROV1 assessed as decrease in ADP level at 1 uM after 48 hrs by LC-MS/MS analysis relative to control; format: functional; settings: IGROV-1; outline: as §4
IGROV-1 [18] = experiment: Inhibition of de nova purine biosynthesis in human IGROV1 assessed as decrease in AMP level at 1 uM after 48 hrs by LC-MS/MS analysis; format: functional; outline: as §4

SMILES: Nc1nc2sc(CCCCc3ccc(C(=O)N[C@@H](CCC(=O)O)C(=O)O)s3)cc2c(=O)[nH]1
- IC50 [1]: > 1000 nM
- IC50 (KB [2]): 2.1 nM
- IC50 (KB [3]): > 1000 nM
- IC50 (IGROV-1 [4]): 10.1 nM
- IC50 (IGROV-1 [5]): > 1000 nM
- Activity [6]: 89%
- Activity [7]: 60%
- Ki [8]: 1360 nM
- Ki [9]: 5150 nM
- Activity (KB [10]): Active
- Activity (KB [11]): inactive
- fold change (FC) (IGROV-1 [12]): 150
- inhibition (IGROV-1 [13]): 50%
- inhibition [14]: Active
- inhibition at 1 µM [15]: 60%
- inhibition at 1 µM [16]: 75%
- inhibition at 1 µM [17]: 60%
- inhibition (IGROV-1 [18]): Active

- IC50 (KB [2]): 4.74 nM
- IC50 (KB [3]): > 1000 nM
- Ki [9]: 1070 nM
SMILES: Nc1nc2sc(CCCCc3cc(C(=O)N[C@@H](CCC(=O)O)C(=O)O)cs3)cc2c(=O)[nH]1
- IC50 [1]: > 1000 nM
- IC50 (IGROV-1 [4]): > 1000 nM
- IC50 (IGROV-1 [5]): > 1000 nM
- Ki [8]: 150 nM
- Activity (KB [10]): Active
- Activity (KB [11]): inactive

SMILES: Nc1nc2[nH]cc(CCc3ccc(C(=O)N[C@@H](CCC(=O)O)C(=O)O)cc3)c2c(=O)[nH]1 [PEMETREXED]
- Ki [8]: > 150000 nM

- IC50 (KB [2]): 6.85 nM
- IC50 (KB [3]): > 1000 nM
- Ki [9]: 8030 nM
SMILES: Nc1nc2sc(CCCCc3csc(C(=O)N[C@@H](CCC(=O)O)C(=O)O)c3)cc2c(=O)[nH]1
- IC50 [1]: > 1000 nM
- IC50 (IGROV-1 [4]): 108 nM
- IC50 (IGROV-1 [5]): > 1000 nM
- Ki [8]: > 150000 nM
- Activity (KB [10]): Active
- Activity (KB [11]): inactive

- IC50 (KB [2]): 1.82 nM
- IC50 (KB [3]): > 1000 nM
- Ki [9]: 8370 nM
SMILES: Nc1nc2sc(CCCc3cc(C(=O)N[C@@H](CCC(=O)O)C(=O)O)cs3)cc2c(=O)[nH]1
- IC50 [1]: > 1000 nM
- IC50 (IGROV-1 [4]): 26 nM
- IC50 (IGROV-1 [5]): > 1000 nM
- Ki [8]: 910 nM
- Activity (KB [10]): Active
- Activity (KB [11]): inactive

- IC50 (KB [2]): 1.48 nM
- IC50 (KB [3]): > 1000 nM
- Ki [9]: 19800 nM
SMILES: Nc1nc2sc(CCCc3csc(C(=O)N[C@@H](CCC(=O)O)C(=O)O)c3)cc2c(=O)[nH]1
- IC50 [1]: > 1000 nM
- IC50 (IGROV-1 [4]): 86.7 nM
- IC50 (IGROV-1 [5]): > 1000 nM
- Activity (KB [10]): Active
- Activity (KB [11]): inactive

SMILES: Nc1nc2sc(CCCCc3ccc(C(=O)N[C@@H](CCC(=O)O)C(=O)O)o3)cc2c(=O)[nH]1
- IC50 [1]: > 1000 nM
- IC50 (KB [2]): 7.9 nM
- IC50 (KB [3]): > 1000 nM
- IC50 (IGROV-1 [4]): > 1000 nM
- IC50 (IGROV-1 [5]): > 1000 nM
- Activity [6]: 89%
- Activity [7]: 60%
- Ki [8]: 10700 nM
- Ki [9]: 24700 nM
- Activity (KB [10]): Active
- Activity (KB [11]): inactive

SMILES: Nc1nc2sc(CCCc3ccc(C(=O)N[C@@H](CCC(=O)O)C(=O)O)s3)cc2c(=O)[nH]1
- IC50 [1]: > 1000 nM
- IC50 (KB [2]): 1.42 nM
- IC50 (KB [3]): > 1000 nM
- IC50 (IGROV-1 [4]): 54.1 nM
- IC50 (IGROV-1 [5]): > 1000 nM
- Activity [6]: 89%
- Activity [7]: 60%
- Ki [8]: 8190 nM
- Ki [9]: 14500 nM
- Activity (KB [10]): Active
- Activity (KB [11]): inactive
- fold change (FC) (IGROV-1 [12]): 150
- inhibition (IGROV-1 [13]): 75%
- inhibition [14]: Active
- inhibition at 1 µM [15]: 60%
- inhibition at 1 µM [16]: 75%
- inhibition at 1 µM [17]: 60%
- inhibition (IGROV-1 [18]): Active

SMILES: Nc1nc2[nH]c(CCCc3ccc(C(=O)N[C@@H](CCC(=O)O)C(=O)O)s3)cc2c(=O)[nH]1
- fold change (FC) (IGROV-1 [12]): 150
- inhibition (IGROV-1 [13]): 99%
- inhibition [14]: 50%
- inhibition at 1 µM [15]: 60%
- inhibition at 1 µM [16]: 75%
- inhibition at 1 µM [17]: 60%
- inhibition (IGROV-1 [18]): Active

SMILES: Nc1nc2sc(CCCCc3ccc(C(=O)N[C@@H](CCC(=O)O)C(=O)O)cc3)cc2c(=O)[nH]1
- IC50 [1]: > 1000 nM
- IC50 (KB [3]): > 1000 nM
- IC50 (IGROV-1 [5]): > 1000 nM
- Ki [9]: 9480 nM
- Activity (KB [10]): Active
- Activity (KB [11]): inactive

SMILES: Nc1nc2[nH]cc(CCCCc3ccc(C(=O)N[C@@H](CCC(=O)O)C(=O)O)cc3)c2c(=O)[nH]1
- Activity (KB [10]): Active
- Activity (KB [11]): inactive
